The values below come from PubChem BioAssay.

Calls of active or inactive are those of the source.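 How the source made its calls: active means growth inhibition above 25% in both replicates, a cutoff set 3 SD above the mean; inconclusive means above 25% in only one replicate; inactive means the rest.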

This test in a line: OD615 S. cerevisiae growth inhibition, permissive medium, pilot counter-assay, permissive growth control for S. cerevisiae lifespan shortening project (AID 705). To be noted: OD615, 24 h, at 10 µM, stronger effect = higher value. Put shortly:
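assay system = Saccharomyces cerevisiae strain carrying genetically modified DeaD replicative-lifespan system | medium = SC raffinose/galactose permissive medium | dosing = 10 µM single dose, 0.25% DMSO | schedule = 24 h compound exposure at 30 °C after 4 h pre-growth | measured by = OD at 615 nm | read-out basis = growth inhibition from lowered OD615 after 24 h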
For the compound `Cc1ncc(CO)c2cc(S(=O)(=O)c3ccc(F)cc3)c(=O)oc12`, the growth inhibition was -11.8% (inactive).
Take `CCC(SCC(=O)OC)C(=O)Nc1nnc(C(C)C)s1` (centres undefined): the growth inhibition was 1.46% (inactive).
Consider `C=CCOC(=O)C1=C(C)NC(C)=C(C(=O)OCC=C)C1c1ccc(O)cc1`, for which the growth inhibition was -6.92% (inactive).
With `CC(=O)c1ccc(OCC(O)CN2CCOCC2)cc1` (centres undefined), the growth inhibition is -11.4% (inactive).
The figure for `CCOc1cc(-c2nc(-c3ccncc3)no2)cc(OCC)c1OCC` is -5.04% (inactive); for `O=C1CC(c2cccs2)CC(O)=C1C=NCCN1CCNCC1` (centres undefined) it is -11.8% (inactive).
As to `OC(COc1ccc2ccccc2c1)CN1CCN(c2ccc(F)cc2)CC1` (centres undefined), the growth inhibition was 3.06% (inactive).
As for `O=C(Nc1ccc(SC(F)F)cc1)C1=COCCO1`, the growth inhibition is -0.035% (inactive).
Turning to `COc1ccc(NS(=O)(=O)c2ccc3c(c2)oc(=O)n3C)c(OC)c1`, the growth inhibition was -16.1% (inactive).
In the case of `COc1ccccc1C1CC(=O)NC(SCC(=O)Nc2ccccc2)=C1C#N` (centres undefined), the growth inhibition was 4.78% (inactive).
Turning to `CC(=O)Nc1ccccc1NC(=O)C(F)(F)F`, the growth inhibition was -14.2% (inactive).
For `CCOC(=O)C1=C(C)S/C(=C\N(C)C)C1=O`, the growth inhibition is -8.63% (inactive).
`Cc1ccc(-n2nnc3c(=O)n(CC(=O)NCc4ccco4)cnc32)cc1`: the growth inhibition is -7.22% (inactive).
As to `O=C(Cn1c(=O)sc2ccccc21)N1CCOCC1`, the growth inhibition is -1.21% (inactive).
As for `CCOCCOC(=O)C1=C(C)NC2=C(C(=O)CC(c3cccs3)C2)C1c1ccsc1` (centres undefined), the growth inhibition was -1.18% (inactive).
Turning to `CC1CC(C)CN(CCCNC(=O)Cn2ncc3c(=O)oc4ccccc4c32)C1` (centres undefined), the growth inhibition was -0.3% (inactive).
Turning to `CCC(C#CCN1CCCCC1)(CC)OCCC#N`, the growth inhibition is -4.58% (inactive).
Regarding `CC1CCCCC1NC(=O)c1ccc(CNc2c(N3CCCC3)c(=O)c2=O)cc1` (centres undefined), the growth inhibition was -2.63% (inactive).
With `Cc1ccc(-c2nc3cccnc3o2)cc1NC(=O)COc1ccc(Cl)cc1C`, the growth inhibition is -19.4% (inactive).
In the case of `CCCCCn1c(=O)[nH]c2c(c1=O)CCC2`, the growth inhibition was 2.71% (inactive).
`CCN(c1ccccc1)c1cc(C)nc2nc(C)nn12`: the growth inhibition was -17% (inactive).
With `COc1ccc(C(=O)c2cnc(C(C)C)n2C)cc1`, the growth inhibition is -3.74% (inactive).
Consider `O=C1C(C=NCc2ccco2)=C(O)c2ccccc21`, for which the growth inhibition was -0.635% (inactive).
Then `C=CCn1cc(C(=O)NCCCOC)c(=O)c2cc(S(=O)(=O)N3CCC(C)CC3)ccc21`, with -10.6% (inactive); and `NC(=O)c1oc2ccccc2c1NC(=O)CCc1ccccc1`, with 1.12% (inactive); and `CCCSc1nc2c(c(=O)n1CC)SC(C)C2` (centres undefined), with -2.71% (inactive).
The figure for `CCOC(=O)Cn1c(=O)oc2cc(S(=O)(=O)Nc3ccc(F)cc3)ccc21` is -7.54% (inactive); for `COc1ccc(CCNC(=O)CSc2nnnn2-c2ccccc2)cc1` it is 2.08% (inactive).
With `CCn1cc(C2=NC(C(C)C)CO2)c2ccccc21` (centres undefined), the growth inhibition is -12% (inactive).
With `O=C(Cn1cnc2c(cnn2-c2ccccc2)c1=O)N1CCOCC1`, the growth inhibition is -4% (inactive).
With `COc1ccc(N(CC(=O)Nc2ccc3c(c2)OCCO3)S(=O)(=O)c2c(C)nn(C)c2C)cc1`, the growth inhibition is -9.27% (inactive).
In the case of `COC(=O)C1=C(C)N(C)C(C)=C(C(=O)OC)C1c1ccsc1`, the growth inhibition is -6.88% (inactive).
In the case of `O=c1c2c3c(sc2nc2n1CCCCC2)CCCC3`, the growth inhibition is -12.6% (inactive).
The figure for `CCN=C(NCC)SC1CC(=O)N(c2cccc(OC)c2)C1=O` (centres undefined) is 5.98% (inactive).
Take `CCOC(=O)N1CCN(C(=O)c2cc3cc(Br)ccc3oc2=O)CC1`: the growth inhibition was -3.99% (inactive).
For `Cc1cc(NC(=O)C2CC(c3ccc(F)cc3)=NO2)no1` (centres undefined), the growth inhibition was -0.42% (inactive).
Take `Cc1nnc(NC(=O)CSc2nnc(Cc3cccn3C)n2-c2cccc(C(F)(F)F)c2)s1`: the growth inhibition was -1.29% (inactive).
The figure for `O=C(c1cncc(Br)c1)N1CCN(c2ccc(N3CCOCC3)nn2)CC1` is -0.43% (inactive).
The figure for `Cc1nnc2ccc(N3CCN(C(=O)c4ccccc4)CC3)nn12` is -4.49% (inactive).
